ChEMBL document CHEMBL4732158, “Bicyclic Ligand-Biased Agonists of S1P: Exploring Side Chain Modifications to Modulate the PK, PD, and Safety Profiles” (J Med Chem, 2021)
Active and inactive are the calls of the source. No cut-off for these calls is given here.

Experiments:
[1] = Antimigratory activity against human T cells assessed as inhibition of S1P-induced T cell migration preincubated for 10 mins followed by addition of S1P measured after 120 mins by calcein-AM dye based fluorescence analysis; assay type: functional
[2] = molecular target: T1, Sphingosine 1-phosphate receptor 4 (Homo sapiens, UniProt O95977); test: Agonist activity at recombinant human S1P4 expressed in CHO cell membranes assessed as stimulation of [35S]-GTPgammaS binding measured after 45 mins by liquid scintillation counting method; assay type: functional, Membrane
T1 sequence (O95977 whole entry): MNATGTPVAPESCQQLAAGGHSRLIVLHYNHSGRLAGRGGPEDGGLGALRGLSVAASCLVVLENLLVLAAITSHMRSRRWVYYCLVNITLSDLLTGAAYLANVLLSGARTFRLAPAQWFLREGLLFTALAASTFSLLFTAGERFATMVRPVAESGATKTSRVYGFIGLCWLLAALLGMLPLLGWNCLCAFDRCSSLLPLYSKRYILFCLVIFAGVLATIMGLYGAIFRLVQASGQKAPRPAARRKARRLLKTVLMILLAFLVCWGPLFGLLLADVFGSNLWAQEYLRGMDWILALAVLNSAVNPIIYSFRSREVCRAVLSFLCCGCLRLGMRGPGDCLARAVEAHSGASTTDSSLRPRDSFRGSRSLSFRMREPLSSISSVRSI

[3] = Clearance in cynomolgus monkey at 1 mg/kg, iv; assay type: ADME, organism-based, Macaca fascicularis; conditions: in vivo
Rattus norvegicus [4] = test: Antiinflammatory activity in complete freund's adjuvant-induced Lewis rat model of arthritis assessed as reduction in paw edema at 0.5 mg/kg, po administered via gavage once daily and measured at day 18 to 22 by plethysmometric method; assay type: functional, organism-based; conditions: time 18-22 day
[5] = Drug concentration in Lewis rat blood assessed as concentration of parent compound at 2 mg/kg, po measured at 4 hrs by LC-MS/MS analysis; assay type: ADME, organism-based; conditions: Lewis, blood, read-out: Ct
Method in brief: (§1)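 Lewis rats (n = 2−4) dosed orally at 0.5, 1, 2 or 5 mg/kg; blood parent and phosphate metabolite concentrations and lymphocyte counts taken 4 and 24 h post-dose; phosphate-to-parent ratio from 24 h levels; significance versus vehicle by ANOVA with Dunnett's test.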

[6] = Drug concentration in Lewis rat blood assessed as concentration of parent compound at 2 mg/kg, po measured at 24 hrs by LC-MS/MS analysis; assay type: ADME, organism-based; conditions: in vivo, read-out: Ct; method in brief: as §1
[7] = Terminal half life in cynomolgus monkey at 1 mg/kg, po or 1 mg/kg, iv; assay type: ADME, organism-based, Macaca fascicularis; conditions: in vivo, read-out: beta t1/2 (converted)
Method in brief: (§2)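 Single IV and oral dosing in male animals, n = 3. Rats were Sprague-Dawley. Vehicle: 18.4% hydroxypropyl-β-cyclodextrin in 13.8 mM citric acid. Blood concentrations followed over time; terminal T1/2 and steady-state volume of distribution taken from the IV dose.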

[8] = Oral bioavailability in Sprague- Dawley rat at 1 mg/kg; assay type: ADME, organism-based; conditions: in vivo
[9] = Cardiotoxicity in human iPSC derived cardiomyocytes assessed as change in heart rate at 1 nM measured over 2 hrs by multi-electrode array relative to control; assay type: toxicity, cell-based; conditions: stem cell-derived cardiomyocyte, 0.001 µM
Method in brief: (§3)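 Phosphate metabolite of each compound prepared and tested on cultured human induced pluripotent stem cell-derived cardiomyocytes at 1 and 10 nM; beat rate change averaged over three or more replicates per concentration unless noted (some n = 2).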

Rattus norvegicus [10] = test: Antiinflammatory activity in complete freund's adjuvant-induced Lewis rat model of arthritis assessed as increase in paw volume at 2.5 mg/kg, po administered via gavage once daily by plethysmometric method; assay type: functional, organism-based
[11] = Volume of distribution at steady state in cynomolgus monkey at 1 mg/kg, po or 1 mg/kg, iv; assay type: ADME, organism-based, Macaca fascicularis; conditions: in vivo, read-out: Vdss; method in brief: as §2
[12] = AUC ratio in orally dosed Sprague-Dawley rat blood assessed as phosphate metabolite to parent compound; assay type: ADME, organism-based; conditions: in vivo, po
Method in brief: (§4)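 Phosphate-to-parent ratio computed as blood AUC ratio after oral dosing in rats, dogs and monkeys.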

[13] = Volume of distribution at steady state in Sprague- Dawley rat at 1 mg/kg, po or 1 mg/kg, iv; assay type: ADME, organism-based; conditions: in vivo, read-out: Vdss; method in brief: as §2
Rattus norvegicus [14] = test: Antiinflammatory activity in complete freund's adjuvant-induced Lewis rat model of arthritis assessed as effective dose administered via oral gavage once daily by plethysmometric method; assay type: functional
[15] = Cardiotoxicity in human iPSC derived cardiomyocytes assessed as change in heart rate at 10 nM measured over 2 hrs by multi-electrode array relative to control; assay type: toxicity, cell-based; conditions: stem cell-derived cardiomyocyte, 0.01 µM; method in brief: as §3
Rattus norvegicus [16] = test: Antiinflammatory activity in complete freund's adjuvant-induced Lewis rat model of arthritis assessed as reduction in paw edema administered via oral gavage once daily by plethysmometric method; assay type: functional, organism-based
[17] = Oral bioavailability in cynomolgus monkey at 1 mg/kg; assay type: ADME, organism-based, Macaca fascicularis; conditions: in vivo
[18] = Half life in Lewis rat at 2 mg/kg, po measured at 4 to 72 hrs; assay type: ADME, organism-based; conditions: Lewis, in vivo, time 4-72 hrs
Method in brief: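 Half-life estimated from oral-dosing blood PK profiles in Lewis rats sampled at four time points: 4, 24, 48 and 72 h.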

[19] = Terminal half life in Sprague- Dawley rat at 1 mg/kg, po or 1 mg/kg, iv; assay type: ADME, organism-based; conditions: in vivo, read-out: beta t1/2 (converted); method in brief: as §2
Rattus norvegicus [20] = test: Reduction in circulating lymphocytes count in Lewis rat at 2 mg/kg, po measured at 4 hrs by hematology analyzer based analysis; assay type: functional; set-up: scale not given: the % may be the effect or the level left
Method in brief: (§5)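 Lewis rats (n = 2−4) dosed orally; whole-blood lymphocyte counts taken 4 h and 24 h after dosing and reduction expressed versus vehicle-treated rats. Significance by ANOVA with Dunnett's test (p < 0.05 vs vehicle). Blood levels of parent and phosphate metabolite measured at the same time points in this PK/PD screen.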

Rattus norvegicus [21] = test: Antiinflammatory activity in complete freund's adjuvant-induced Lewis rat model of arthritis assessed as reduction in paw swelling at 0.5 mg/kg, po administered via gavage once daily and measured at day 18 to 22 by plethysmometric method relative to control; assay type: functional; set-up: scale not given: the % may be the effect or the level left; conditions: time 18-22 day
[22] = Reduction in circulating lymphocytes count in Lewis rat at 2 mg/kg, po measured at 24 hrs by hematology analyzer based analysis; assay type: Functional, organism-based; set-up: scale not given: the % may be the effect or the level left; conditions: in vivo; method in brief: as §5
[23] = Clearance in Sprague- Dawley rat at 1 mg/kg, iv; assay type: ADME, organism-based; conditions: in vivo
[24] = Pulmonary toxicity in Lewis rat assessed as fold elevation of BAL protein content at 2 mg/kg, po by chemistry analyzer based analysis relative to control; assay type: organism-based; conditions: in vivo
Method in brief: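 Lewis rats dosed orally; bronchoalveolar lavage protein measured at study end, expressed as fold over vehicle control.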

[25] = AUC ratio in orally dosed cynomolgus monkey blood assessed as phosphate metabolite to parent compound; assay type: ADME, organism-based, Macaca fascicularis; conditions: in vivo, po; method in brief: as §4
[26] = Ratio of drug metabolism in Lewis rat blood assessed as phosphate ester metabolite to parent drug at 2 mg/kg, po measured at 24 hrs by LC-MS/MS analysis; assay type: ADME, organism-based; conditions: in vivo; method in brief: as §1
[27] = Terminal half life in dog at 1 mg/kg, po; assay type: ADME, organism-based, Canis lupus familiaris; conditions: in vivo, read-out: beta t1/2 (converted)
[28] = Terminal half life in Sprague- Dawley rat at 2 mg/kg, iv; assay type: ADME, organism-based; conditions: in vivo, read-out: beta t1/2 (converted); method in brief: as §2
[29] = Volume of distribution at steady state in Sprague- Dawley rat at 2 mg/kg, iv; assay type: ADME, organism-based; conditions: in vivo, read-out: Vdss; method in brief: as §2
[30] = AUC ratio in orally dosed Beagle dog blood assessed as phosphate metabolite to parent compound; assay type: ADME, organism-based, Canis lupus familiaris; conditions: in vivo, po; method in brief: as §4
[31] = Clearance in Sprague- Dawley rat at 2 mg/kg, iv; assay type: ADME, organism-based; conditions: in vivo
Rattus norvegicus [32] = test: Antiinflammatory activity in complete freund's adjuvant-induced Lewis rat model of arthritis assessed as reduction in paw swelling at 0.3 mg/kg, po administered via gavage once daily and measured at day 13 to 20 by plethysmometric method relative to control; assay type: functional; set-up: scale not given: the % may be the effect or the level left; conditions: time 13-20 day

| clearance [3] [mL/min/kg] | concentration at 4 h [5] [nM] | concentration [6] [nM] | half-life [7] [h] | Vd [11] [L/kg] | Ratio AUC [12] | bioavailability [17] [%] | half-life [18] [h] | Activity [22] [%] | Ratio AUC [25] | Ratio [26] | Compound | Activity [9] [%] | ED50 (Rattus norvegicus [14]) [mg/kg] | Activity [15] [%] | Activity (Rattus norvegicus [20]) [%] | fold change (FC) [24] | further results |
| --- | --- | --- | --- | --- | --- | --- | --- | --- | --- | --- | --- | --- | --- | --- | --- | --- | --- |
|  |  |  |  |  |  |  |  |  |  |  | CCCCCCCCc1ccc(CCC(N)(CO)COP(=O)(O)O)cc1 (stereo not drawn) |  |  |  |  |  | IC50 [1]: 1.2 nM; EC50 [2]: 1.6 nM |
| 7.4 | 172 | 110 | 21 | 8.4 | 0.9 | 76 | 26 | 83 | 0.73 | 1.8 | CCOCCCC1CCc2cc([C@H]3CC[C@](N)(CO)C3)ccc2C1 (single isomer, unassigned) | -14 | 0.3 | -29 | 78 | 1.2 | Activity (Rattus norvegicus [4]): inactive; bioavailability [8]: 45%; Activity (Rattus norvegicus [10]): inactive; Vd [13]: 12 L/kg; Activity (Rattus norvegicus [16]): Dose-dependent effect; half-life [19]: 29 h; Activity (Rattus norvegicus [21]): 75%; clearance [23]: 6 mL/min/kg |
| 9.7 | 188 | 98 | 17 | 9.9 | 0.3 | 69 | 18 | 82 | < 0.1 | 2.6 | COCCCCCC1CCc2cc([C@H]3CC[C@](N)(CO)C3)ccc2C1 (single isomer, unassigned; 24) | -7 | 0.3 | -23 | 67 | 1.5 | half-life [27]: 81 h; half-life [28]: 19 h; Vd [29]: 13 L/kg; Ratio AUC [30]: 0.31; clearance [31]: 10 mL/min/kg; Activity (Rattus norvegicus [32]): 50% |
